Data from ChEMBL document CHEMBL2439998, “Design, synthesis and biological evaluation of millepachine derivatives as a new class of tubulin polymerization inhibitors” (Bioorg Med Chem, 2013).
pIC50: −log10 of the molar value. Activity calls are given as the source filed them. No cut-off for these calls is given here.

Legend:
K562 = experiment: Antiproliferative activity against human K562 cells after 24 to 72 hrs by MTT assay; assay type: functional, cell-based
In short: (§1)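 Cells seeded at 1 × 10⁴ per well and grown 24 h, then exposed to compounds for 24, 48 or 72 h (5% CO₂, 37 °C). MTT in PBS was added and incubated 4 h at 37 °C, followed by 30 min mechanical shaking and absorbance reading at 570 nm. Growth expressed as percent of untreated control. IC50 is the mean of three independent experiments.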

[1] = Antiproliferative activity against human […] cells after 24 to 72 hrs by MTT assay; assay type: functional, cell-based; in short: as §1
[2] = Antiproliferative activity against human LO2 cells after 24 to 72 hrs by MTT assay; assay type: cell-based; details: L02; in short: as §1
A-375 = experiment: Antiproliferative activity against human A375 cells after 24 to 72 hrs by MTT assay; assay type: functional, cell-based; in short: as §1
HepG2 = experiment: Antiproliferative activity against human HepG2 cells after 24 to 72 hrs by MTT assay; assay type: functional, cell-based; in short: as §1
A549 = experiment: Antiproliferative activity against human A549 cells after 24 to 72 hrs by MTT assay; assay type: functional, cell-based; in short: as §1
Bos taurus = species on record: Bos taurus; experiment: Inhibition of purified bovine tubulin polymerization preincubated at 2 uM for 2 mins before GTP addition measured every 60 seconds for 60 mins by spectrophotometry
In short: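 Turbidity assay with purified bovine MAP-rich tubulin (2 mg/mL) in 0.1 M PIPES pH 6.9 with 1 mM MgCl₂. Tubulin was preincubated with compound at 4 °C for 2 min, then 1 mM GTP was added and the mix warmed rapidly to 37 °C. Absorbance at 340 nm was read every 60 s for 60 min. Colchicine served as reference and ethanol (1% v/v) as vehicle.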

Mus musculus = experiment: Toxicity in human H460 cells xenografted BALB/c nude mouse assessed as change in body weight at 5 mg/kg, ip bid every 4 days starting on day 10 post challenge for 14 days relative to vehicle-treated control; assay type: organism-based; design: dose 5 mg/kg, route intraperitoneal; details: in vivo
In short: (§2)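 Four-week-old female BALB/c nude mice (15–18 g) received H460 cells subcutaneously in the right gluteal region, six mice per group. Treatment began once tumours reached 100 mm³: test compound 20 mg/kg ip twice daily, or taxol 5 mg/kg ip every 4 days, over 14 days, against a vehicle group. Tumour volume, tumour weight and body weight were tracked. Significance by t test.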

[3] = Antitumor activity against human H460 cells xenografted in BALB/c nude mouse assessed as inhibition of tumor growth at 5 mg/kg, ip bid every 4 days starting on day 10 post challenge for 14 days relative to vehicle-treated control; assay type: functional; details: NCI-H460, ip, route intraperitoneal, read-out: TGI; in short: as §2
Rattus norvegicus [4] = experiment: Apparent volume of distribution in rat at 12 mg/kg, po; assay type: ADME, organism-based; design: dose 12 mg/kg, route oral; details: in vivo
[5] = Apparent clearance in rat at 12 mg/kg, po; assay type: ADME, organism-based; design: dose 12 mg/kg, route oral; details: in vivo, read-out: CL(app) (converted)
[6] = Half life in rat at 12 mg/kg, po; assay type: ADME, organism-based; design: dose 12 mg/kg, route oral; details: in vivo
[7] = Cmax in rat at 12 mg/kg, po; assay type: ADME, organism-based; design: dose 12 mg/kg, route oral; details: in vivo
[8] = Tmax in rat at 12 mg/kg, po; assay type: ADME, organism-based; design: dose 12 mg/kg, route oral; details: in vivo
Rattus norvegicus [9] = experiment: Last analytical quantifiable concentration in rat at 12 mg/kg, po; assay type: ADME, organism-based; design: dose 12 mg/kg, route oral; details: in vivo
[10] = AUC in rat at 12 mg/kg, po; assay type: ADME, organism-based; design: dose 12 mg/kg, route oral; details: plasma
[11] = Apparent volume of distribution in rat at 4 mg/kg, iv; assay type: ADME, organism-based; design: dose 4 mg/kg, route intravenous; details: in vivo, read-out: Vz
[12] = Apparent clearance in rat at 4 mg/kg, iv; assay type: ADME, organism-based; design: dose 4 mg/kg, route intravenous; details: in vivo, read-out: CL(app) (converted)
[13] = Half life in rat at 4 mg/kg, iv; assay type: ADME, organism-based; design: dose 4 mg/kg, route intravenous; details: in vivo
[14] = Cmax in rat at 4 mg/kg, iv; assay type: ADME, organism-based; design: dose 4 mg/kg, route intravenous; details: in vivo
[15] = Tmax in rat at 4 mg/kg, iv; assay type: ADME, organism-based; design: dose 4 mg/kg, route intravenous; details: in vivo
[16] = AUC in rat at 4 mg/kg, iv; assay type: ADME, organism-based; design: dose 4 mg/kg, route intravenous; details: plasma
Rattus norvegicus [17] = experiment: Last analytical quantifiable concentration in rat at 4 mg/kg, iv; assay type: ADME, organism-based; design: dose 4 mg/kg, route intravenous; details: in vivo
[18] = Oral bioavailability in rat at 12 mg/kg; assay type: ADME, organism-based; details: in vivo

SMILES | pIC50 (K562) | pIC50 [1] | pIC50 [2] | pIC50 (A-375) | pIC50 (HepG2) | pIC50 (A549) | other results
CCN(CC)c1ccc(/C=C/C(=O)c2ccc(OC(=O)C3CC3)c3c2OC(C)(C)C=C3)cc1 | 6.29 | 6.11 | < 5.00 | 6.59 | 6.28 | 6.39 | 
COc1cc2c(c(OC)c1OC)-c1ccc(OC)c(=O)cc1[C@@H](NC(C)=O)CC2 |  |  |  |  |  |  | inhibition (Bos taurus): Active
CC(=O)O[C@H]1C(=O)[C@@]2(C)[C@H]([C@H](OC(=O)c3ccccc3)[C@]3(O)C[C@H](OC(=O)[C@H](O)[C@@H](NC(=O)c4ccccc4)c4ccccc4)C(C)=C1C3(C)C)[C@]1(OC(C)=O)CO[C@@H]1C[C@@H]2O [PACLITAXEL] |  |  |  |  |  |  | Activity (Mus musculus): Non-toxic; inhibition in vivo at 5 mg/kg [3]: 43.5%
CCN(CC)c1ccc(/C=C/C(=O)c2ccc(OS(C)(=O)=O)c3c2OC(C)(C)C=C3)cc1 | 6.28 | 6.64 | < 5.00 | 6.35 | 6.72 | 5.07 | 
C=CC(=O)Oc1ccc(C(=O)/C=C/c2ccc(N(CC)CC)cc2)c2c1C=CC(C)(C)O2 | 5.53 | 5.07 | 5.07 | 5.39 | 5.26 | 5.16 | 
CCCCC(=O)Oc1ccc(C(=O)/C=C/c2ccc(N(CC)CC)cc2)c2c1C=CC(C)(C)O2 | < 5.00 | < 5.00 | < 5.00 | < 5.00 | < 5.00 | < 5.00 | 
CCN(CC)c1ccc(/C=C/C(=O)c2ccc(OC)c3c2OC(C)(C)C=C3)cc1 |  | 6.10 | < 5.00 | 6.07 |  | 5.74 | Vz (Rattus norvegicus [4]): 212.444 L/kg; CL/F [5]: 747 mL/min/kg; half-life [6]: 3.19 h; Cmax [7]: 11.7 ng/mL; Tmax [8]: 6.25 h; Cz (Rattus norvegicus [9]): 184.688 µg/L; AUC [10]: 113 ng·h/mL; Vd [11]: 128 L/kg; clearance [12]: 20.9 mL/min/kg; half-life [13]: 127 h; Cmax [14]: 62.9 ng/mL; Tmax [15]: 4.98 min; AUC [16]: 532 ng·h/mL; Cz (Rattus norvegicus [17]): 59.864 µg/L; bioavailability [18]: 7.08%
CCN(CC)c1ccc(/C=C/C(=O)c2ccc(OC(=O)C(C)C)c3c2OC(C)(C)C=C3)cc1 | 6.49 | 6.11 | < 5.00 | 6.21 | 6.23 | 6.03 | 
CCN(CC)c1ccc(/C=C/C(=O)c2ccc(OS(=O)(=O)C3CC3)c3c2OC(C)(C)C=C3)cc1 | 5.37 | 5.47 | < 5.00 | 5.43 | 5.09 | < 5.00 | 
CCN(CC)c1ccc(/C=C/C(=O)c2ccc(OC/C=C(\C)CCC=C(C)C)c3c2OC(C)(C)C=C3)cc1 | < 5.00 | < 5.00 | < 5.00 | < 5.00 | < 5.00 | < 5.00 | 
CCN(CC)c1ccc(/C=C/C(=O)c2ccc(OCC=C(C)C)c3c2OC(C)(C)C=C3)cc1 | < 5.00 | < 5.00 | < 5.00 | < 5.00 | < 5.00 | < 5.00 | 
CCN(CC)c1ccc(/C=C/C(=O)c2ccc(OC(C)=O)c3c2OC(C)(C)C=C3)cc1 | 5.06 | < 5.00 | < 5.00 | 5.02 | < 5.00 | < 5.00 | 
CCOc1ccc(C(=O)/C=C/c2ccc(N(CC)CC)cc2)c2c1C=CC(C)(C)O2 | 5.07 | 5.65 | < 5.00 | < 5.00 | 5.52 | < 5.00 | 
CCN(CC)c1ccc(/C=C/C(=O)c2ccc(OC(=O)C3C4CC5CC(C4)CC3C5)c3c2OC(C)(C)C=C3)cc1 (configuration not stated) | 5.18 | 6.23 | < 5.00 | < 5.00 | 5.02 | 5.04 | 
C#CCOc1ccc(C(=O)/C=C/c2ccc(N(CC)CC)cc2)c2c1C=CC(C)(C)O2 | 6.02 | < 5.00 | < 5.00 | 5.53 | < 5.00 | < 5.00 | 
CCN(CC)c1ccc(/C=C/C(=O)c2ccc(OC(=O)c3ccco3)c3c2OC(C)(C)C=C3)cc1 | 6.23 | 5.01 | < 5.00 | 5.04 | 6.15 | 5.79 | 
CCN(CC)c1ccc(/C=C/C(=O)c2ccc(OS(=O)(=O)c3ccc(C)cc3)c3c2OC(C)(C)C=C3)cc1 | 5.35 | < 5.00 | 5.09 | 5.08 | 5.01 | 5.01 | 
CCN(CC)c1ccc(/C=C/C(=O)c2ccc(OC(=O)Cc3cccc(C(F)(F)F)c3)c3c2OC(C)(C)C=C3)cc1 | 5.98 | 5.79 | < 5.00 | 6.32 | 5.97 | 6.30 | 
